Tests used:
[1] = Antitumor activity against intraperitoneally implanted colon 26 (C26) […] system at dose 16 mg/kg; type: functional, Mus musculus; settings: route intraperitoneal
Method in brief: (§1)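 Murine-screen tumor implanted intraperitoneally and treated at the listed mg/kg doses under standard NCI protocols. Activity is read out as T/C, the treated-to-control ratio.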

[2] = Antitumor activity against intraperitoneally implanted colon 26 (C26) […] system at dose 32 mg/kg; type: functional, Mus musculus; settings: route intraperitoneal; method in brief: as §1
[3] = Antitumor activity against intraperitoneally implanted colon 26 (C26) […] system at dose 4 mg/kg; type: functional, Mus musculus; settings: route intraperitoneal; method in brief: as §1
[4] = Antitumor activity against intraperitoneally implanted colon 26 (C26) […] system at dose 8 mg/kg; type: functional, Mus musculus; settings: route intraperitoneal; method in brief: as §1
[5] = system: B16; experiment: Antitumor activity against intraperitoneally implanted B16 melanoma tumor system at dose 16 mg/kg; type: functional, Mus musculus; settings: route intraperitoneal; method in brief: as §1
[6] = system: B16; experiment: Antitumor activity against intraperitoneally implanted B16 melanoma tumor system at dose 2 mg/kg; type: functional, Mus musculus; settings: route intraperitoneal; method in brief: as §1
[7] = system: B16; experiment: Antitumor activity against intraperitoneally implanted B16 melanoma tumor system at dose 32 mg/kg; type: functional, Mus musculus; settings: route intraperitoneal; method in brief: as §1
[8] = system: B16; experiment: Antitumor activity against intraperitoneally implanted B16 melanoma tumor system at dose 4 mg/kg; type: functional, Mus musculus; settings: route intraperitoneal; method in brief: as §1
[9] = system: B16; experiment: Antitumor activity against intraperitoneally implanted B16 melanoma tumor system at dose 8 mg/kg; type: functional, Mus musculus; settings: route intraperitoneal; method in brief: as §1
[10] = system: P388; experiment: Antitumor activity against intraperitoneally implanted P388 lymphocytic leukemia (P388) system at dose 4 mg/kg; type: functional, Mus musculus; settings: route intraperitoneal; method in brief: as §1
[11] = system: P388; experiment: Antitumor activity against intraperitoneally implanted P388 lymphocytic leukemia (P388) system at dose 8 mg/kg; type: functional, Mus musculus; settings: route intraperitoneal; method in brief: as §1
[12] = system: P388; experiment: Antitumor activity against intraperitoneally implanted P388 lymphocytic leukemia (P388) system at dose 16 mg/kg; type: functional, Mus musculus; settings: route intraperitoneal; method in brief: as §1
[13] = system: P388; experiment: Antitumor activity against intracerebrally implanted lymphocytic leukemia (P388) system at dose 16 mg/kg; type: functional, Mus musculus
[14] = system: P388; experiment: Antitumor activity against intracerebrally implanted lymphocytic leukemia (P388) system at dose 8 mg/kg; type: functional, Mus musculus
[15] = Antitumor activity against intracerebrally implanted ependymoblastoma (EM) tumor system at dose 0.5 mg/kg; type: functional
Method in brief: (§2)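 Tumor implanted […] and treated at the listed mg/kg doses under standard NCI protocols. Activity is read out as T/C, the treated-to-control ratio.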

[16] = Antitumor activity against intracerebrally implanted ependymoblastoma (EM) tumor system at dose 1 mg/kg; type: functional; method in brief: as §2
[17] = Antitumor activity against intracerebrally implanted ependymoblastoma (EM) tumor system at dose 2 mg/kg; type: functional; method in brief: as §2
[18] = Antitumor activity against intracerebrally implanted ependymoblastoma (EM) tumor system at dose 0.25 mg/kg; type: functional; method in brief: as §2
[19] = Antitumor activity against intracerebrally implanted ependymoblastoma (EM) tumor system at dose 4 mg/kg; type: functional; method in brief: as §2
[20] = system: Mus musculus; experiment: Antitumor activity against intraperitoneally implanted lymphoid leukemia (LE1210) tumor system at dose 100 mg/kg; type: functional; settings: route intraperitoneal; method in brief: as §1
[21] = system: Mus musculus; experiment: Antitumor activity against intraperitoneally implanted lymphoid leukemia (LE1210) tumor system at dose 12.5 mg/kg; type: functional; settings: route intraperitoneal; method in brief: as §1
[22] = system: Mus musculus; experiment: Antitumor activity against intraperitoneally implanted lymphoid leukemia (LE1210) tumor system at dose 25 mg/kg; type: functional; settings: route intraperitoneal; method in brief: as §1
[23] = system: Mus musculus; experiment: Antitumor activity against intraperitoneally implanted lymphoid leukemia (LE1210) tumor system at dose 50 mg/kg; type: functional; settings: route intraperitoneal; method in brief: as §1
[24] = system: Mus musculus; experiment: Antitumor activity against intraperitoneally implanted lymphoid leukemia (LE1210) tumor system at dose 6.25 mg/kg; type: functional; settings: route intraperitoneal; method in brief: as §1
[25] = system: P388; experiment: Antitumor activity against intraperitoneally implanted lymphocytic leukemia (P388) system at dose 16 mg/kg; type: functional, Mus musculus; settings: route intraperitoneal; method in brief: as §1
[26] = system: P388; experiment: Antitumor activity against intraperitoneally implanted lymphocytic leukemia (P388) system at dose 4 mg/kg; type: functional, Mus musculus; settings: route intraperitoneal; method in brief: as §1
[27] = system: P388; experiment: Antitumor activity against intraperitoneally implanted lymphocytic leukemia (P388) system at dose 8 mg/kg; type: functional, Mus musculus; settings: route intraperitoneal; method in brief: as §1
[28] = Antitumor activity against intracerebrally implanted ependymoblastoma (EM) tumor system at dose 16 mg/kg; type: functional; method in brief: as §2
[29] = Antitumor activity against intracerebrally implanted ependymoblastoma (EM) tumor system at dose 8 mg/kg; type: functional; method in brief: as §2
[30] = system: P388; experiment: Antitumor activity against intraperitoneally implanted P388 lymphocytic leukemia (P388) system at dose 50 mg/kg; type: functional, Mus musculus; settings: route intraperitoneal
Method in brief: (§3)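 P388 lymphocytic leukemia inoculated intraperitoneally and run under standard NCI screening protocols. Each compound was tested at several graded doses in mg/kg. Activity was read out as T/C for each dose, with confirmatory activity judged by the NCI criteria.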

[31] = system: P388; experiment: Antitumor activity against intraperitoneally implanted P388 lymphocytic leukemia (P388) system at dose 100 mg/kg; type: functional, Mus musculus; settings: route intraperitoneal; method in brief: as §3
[32] = system: P388; experiment: Antitumor activity against intraperitoneally implanted P388 lymphocytic leukemia (P388) system at dose 12.5 mg/kg; type: functional, Mus musculus; settings: route intraperitoneal; method in brief: as §3
[33] = system: P388; experiment: Antitumor activity against intraperitoneally implanted P388 lymphocytic leukemia (P388) system at dose 25 mg/kg; type: functional, Mus musculus; settings: route intraperitoneal; method in brief: as §3

`COc1ccc2c(c1O)-c1cccc3c1C(C2)N(CCCl)CC3` (centres undefined) gave a T/C [1] of 108, a T/C [2] of 124 and a T/C [3] of 107. For the same compound, the T/C [4] was 119, the T/C [5] was 106 and the T/C [6] was 100. The T/C [7] was 103, the T/C [8] was 106 and the T/C [9] was 102. For the same compound, the T/C [10] was 151, the T/C [11] was 114 and the T/C [12] was 128. It also gave a T/C [13] of 107, a T/C [14] of 96 and a T/C [15] of 100. For the same compound, the T/C [16] was 96, the T/C [17] was 99 and the T/C [18] was 105. The T/C [19] was 104.

Work on `COc1cc2c3c(c1)-c1c(ccc(OC)c1OC)CC3N(CCN(CCCl)CCCl)CC2` (centres undefined) yielded a T/C [20] of 87, a T/C [21] of 98 and a T/C [22] of 101. The T/C [23] was 101, the T/C [24] was 101 and the T/C [25] was 113. It also gave a T/C [26] of 106, a T/C [27] of 127 and a T/C [28] of 108. For the same compound, the T/C [19] was 108 and the T/C [29] was 104.

With `COc1ccc2c(c1O)-c1cccc3c1C(C2)N(CCOCCCl)CC3` (centres undefined) the T/C [30] was 101, the T/C [31] was 104 and the T/C [32] was 99. The T/C [33] was 107.

Source: ChEMBL document CHEMBL1121504, “Aporphines. 31. Synthesis and antitumor activity of aporphine nitrogen mustards” (1980)
